Test results: ChEMBL document CHEMBL4118110, “The identification of inhibitory compounds of Rickettsia prowazekii methionine aminopeptidase for antibacterial applications” (Bioorg Med Chem Lett, 2018)

Assays:
[1] = Solubility of the compound; assay type: physicochemical
[2] = (§1) Inhibition of Rickettsia prowazekii N-terminal His6-tagged methionine aminopeptidase 1 expressed in Escherichia coli DLB3 Rosetta cells using Met-AMC as substrate preincubated for 1 hr followed by 30 mins incubation after substrate addition measured after 90 mins in presence of MnCl2 by fluorescence assay
How it was run: (§2)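 Recombinant R. prowazekii MetAP with Mn(II) as the metal cofactor. Met-AMC substrate; release of free AMC is followed by fluorescence (excitation 360 nm, emission 460 nm). Activity is the slope of fluorescence versus time, compared with an uninhibited control.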

[3] = as §1, with “cells at 10 uM” for “cells”, “assay relative to control” for “assay”; how it was run: as §2

| SMILES | solubility [1] | IC50 [2] | inhibition [3] |
| --- | --- | --- | --- |
| CCCNC(=O)c1cc(-c2ccccn2)nc2ccccc12 | Insoluble |  |  |
| NCc1nnnn1-c1cccc(Br)c1 | Insoluble |  |  |
| O=C(O)c1cc2ccc(F)cc2oc1=O |  | 8.3 µM | 23 to 78% |
| Nc1nnc(SCc2cccc3ccccc23)[nH]1 |  | 5 µM | 74 to 83% |
| C=CCNC(=O)c1cc(-c2ccccn2)nc2ccccc12 | Insoluble |  |  |
| CNS(=O)(=O)c1ccc(C(=O)O)o1 |  | 0.27 µM | 43 to 91% |
| O=C(O)c1cc(-c2ccccc2)on1 |  | 1.4 µM | 80 to 82% |
| O=C(O)c1cc(-c2ccc(Cl)cc2)n[nH]1 | Insoluble |  |  |
| Cc1csc(-c2ccccn2)n1 |  | 1.1 µM | 85 to 89% |
| CCCCn1cnc2sc(C(=O)O)c(C)c2c1=O |  | 3.1 µM | 46 to 54% |
| COc1ccc2c(C)c(C(=O)O)[nH]c2c1 |  | 3.7 µM | 28 to 80% |
| CC(=O)Nc1ccc(C(=O)CSc2nnc(N)[nH]2)cc1 |  | 10 µM | 89% |
| Cc1ccc(C(=O)CSc2nnc(C)[nH]2)c(C)c1 |  | 0.4 µM | 54 to 68% |
